Assay outcomes (PubChem)
GPR7 antagonist: human neuropeptides B/W receptor 1 antagonism; P48145; GPR7-expressing cells, fluorescence antagonist assay; inhibition, % at 4.4 µM; actives 1.1% (n = 290,000); AID 1861; in the data active means inhibition above about 16%, passing the limit was not always enough;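 further: cells stimulated with the agonist NPW; 0% = agonist with vehicle and 100% = vehicle without agonist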
OX1R antag-1: blocks the human orexin 1 receptor; O43613; actives 0.43% (n = 330,000); inhibition, % at 5 µM; CHO/OX1R cells, Fluo-8 calcium fluorescence, orexin A; AID 434989;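 active means inhibition above its plate's threshold, mean inhibition of all tested compounds on the plate plus 3 SD, cut at about 37% in these data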;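 further: 0% = orexin A challenge wells and 100% = SB-334867-A antagonist wells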
Target sequence (O43613 whole entry, looked up): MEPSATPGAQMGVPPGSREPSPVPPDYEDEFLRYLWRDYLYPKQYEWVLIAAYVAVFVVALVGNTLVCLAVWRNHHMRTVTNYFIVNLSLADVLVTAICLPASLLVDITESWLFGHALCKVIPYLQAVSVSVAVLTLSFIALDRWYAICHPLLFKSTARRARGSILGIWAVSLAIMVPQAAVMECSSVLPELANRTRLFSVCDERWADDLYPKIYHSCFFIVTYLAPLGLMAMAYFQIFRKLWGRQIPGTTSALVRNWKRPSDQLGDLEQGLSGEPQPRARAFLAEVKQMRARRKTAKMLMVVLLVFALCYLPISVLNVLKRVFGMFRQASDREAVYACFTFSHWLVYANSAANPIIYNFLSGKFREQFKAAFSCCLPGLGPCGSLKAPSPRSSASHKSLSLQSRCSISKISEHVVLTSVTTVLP
OX1R antag-2: blocks the human orexin 1 receptor | O43613 | OX1R-expressing cells, FRET antagonist read-out | inhibition, % at 6.6 µM | actives 1.8% (n = 330,000) | AID 485270; in the data active means inhibition mostly above about 38%, no sharp cut-off; inactive means mostly below about 40%;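 further: 0% = agonist challenge alone and 100% = reference antagonist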
TAAR1 antagonist: antagonists of human TAAR1; CHO RD-HGA16 TAAR1, Fluo-8 calcium fluorescence, antagonist; inhibition, % at 3 µM; actives 1.5% (n = 360,000);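 active means inhibition above a per-plate cutoff, the mean inhibition of test compounds on that plate plus 3 SD, cut at about 49% in these data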;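 further: 0% = DMSO plus EC80 beta-PEA response and 100% = DMSO alone without agonist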
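Test system – hTAAR1-expressing CHO RD-HGA16 cells, Gα16-coupled · Also added – β-PEA at EC80 concentration, post-compound challenge · Compound – 3 µM, single point · Incubation – dye loading 75 min at 37 °C, then 30 min room temperature · Measured by – Fluo-8 intracellular calcium dye fluorescence, real-time kinetic reads · Benchmarks – vehicle and agonist controls · Replicates – singlicate, one well per test compound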
TAAR1 agonist: human TAAR1 agonism. Q96RJ0. CHO RD-HGA16 TAAR1, Fluo-8 calcium fluorescence; vehicle wells 0%, saturating PEA agonist 100%. activation, % at 3 µM. actives 0.99% (n = 360,000). AID 624467;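 active means activation above the mean activation of all test compounds in the run plus 3 SD, cut at about 38% in these data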
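System: CHO-derived RD-HGA16 cells with stable Gα16 and human TAAR1 / Times: 17-24 h plating, Fluo-8 75 min 37 °C, 30 min RT / Technique: calcium-sensitive Fluo-8 signal, excitation 470-495, emission 515-575 nm / Measure: % activation relative to PEA EC100 response / Benchmarks: DMSO and PEA EC100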
CHO parental Ca: counter-screen for OX1R antagonists: effect in parental CHO cells; inhibition, % at 5.6 µM; parental CHO-K1, ATP-induced calcium, Fluo-8 fluorescence; actives 0.63% (n = 330,000); AID 463079;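 active means inhibition above that plate's mean sample inhibition plus 3 SD, cut at about 26% in these data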;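 further: 0% = ATP-challenged DMSO wells and 100% = DMSO wells without ATP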
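material = parental CHO cells | also added = ATP as calcium-mobilizing challenge | dosing = single point at 5.6 µM | detection = intracellular calcium via Fluo-8 no-wash fluorescent dye | read-out = % inhibition | benchmarks = low control ATP plus DMSO, high control DMSO only | repeats = one well per compound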
TAAR1 ag confirm: confirmation of human TAAR1 agonists. AID 651783. CHO RD-HGA16 TAAR1, Fluo-8 calcium fluorescence; scaled: DMSO 0%, maximal phenethylamine 100%. shares compounds with TAAR1 agonist. activation, % at 3 µM. actives 82% (n = 2,400);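 active means activation above a cutoff set at the run's mean compound activation plus 3 SD, cut at about 39% in these data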
Ga16 ag counter: counter-screen for TAAR1 agonists: nonselective agonists in parental cells; shares compounds with TAAR1 agonist; CHO-Ga16 parental, Fluo-8 calcium fluorescence; normalized to maximal ATP response, DMSO zero; activation, % at 3 µM; actives 50% (n = 2,400); AID 651787;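 active means activation above the run cutoff, the mean activation over all tested wells plus 3 SD, cut at about 12% in these data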;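 further: 0% = DMSO wells and 100% = maximal ATP response on the peak over basal ratio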
TAAR1 desensitize: TAAR1 response desensitization, agonist counter-screen; shares compounds with TAAR1 agonist; CHO RD-HGA16 hTAAR1, Fluo-8 calcium, beta-PEA response inhibition; inhibition, % at 3 µM; actives 46% (n = 2,400); AID 651951;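 active means inhibition above the run cutoff, the mean inhibition of all test compounds plus 3 SD, cut at about 49% in these data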;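 further: beta-PEA stimulus applied at its EC80; loss of beta-PEA calcium signal after compound pretreatment read as receptor desensitization; 0% = DMSO with beta-PEA at EC80 and 100% = DMSO alone without agonist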
Ga16 antag count: nonselective Ga16 antagonist in TAAR1 agonist counter-screen. shares compounds with TAAR1 agonist. CHO-Ga16 ATP-induced calcium, Fluo-8 fluorescence. inhibition, % at 3 µM. actives 39% (n = 2,400). AID 651952;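 active means inhibition above the plate's mean compound inhibition plus 3 SD, computed per plate, cut at about 22% in these data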;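 further: 0% = EC80 ATP with DMSO and 100% = DMSO wells without ATP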
* = called active by the depositor; x = no result given; + = active, no number. Sampled rows, rich in hits. Any-hit rate of the full collection: about 4.6%.

SMILES	GPR7 antagonist	OX1R antag-1	OX1R antag-2	TAAR1 antagonist	TAAR1 agonist	CHO parental Ca	TAAR1 ag confirm	Ga16 ag counter	TAAR1 desensitize	Ga16 antag count
O=C(Cn1cnc([N+](=O)[O-])c1)NCCc1ccccc1	4	-11	14	x	x	-8	x	1	x	-2
CCc1ccc(/C=N/NC(=O)c2nnn(-c3nonc3N)c2CN2CCOCC2)cc1	-8	-12	23	3	63*	0	59*	52*	20	16
COc1cccc(N=C(N)N)c1	-17	12	18	53*	67*	5	83*	2	75*	5
CN(c1cccc(NC(=O)Nc2cccc(Cl)c2)c1)S(C)(=O)=O	10	72*	98*	19	43*	73*	37	9	32	29*
O=C(O)/C=C/C(=O)NCCc1ccc(Cl)cc1	-11	-4	5	44	76*	-9	97*	7	67*	-4
Oc1ccc(C[C@H]2CN([C@@H](Cc3ccc(O)cc3)CN3CCC[C@@H]3CN3C(=S)NC[C@@H]3Cc3ccccc3)C(=S)N2CC2CCCCCC2)cc1	x	x	x	10	3	x	x	x	x	x
COc1cc(C=NNC(=O)Cn2nc(C)cc2C)ccc1OC(=O)C1CC1	x	-4	9	-2	+	-8	2	2	5	1
Cc1cc(C(=O)Cn2cncn2)c(C)n1CCc1ccc(F)cc1	-13	-12	27	3	31	-9	x	x	x	x
COc1ccc(CNC(=O)C2(CC3CC(c4ccccc4)=NO3)CCN(C(=O)C3CCCC3)CC2)cc1 (configuration not stated)	-3	-29	15	2	8	-14	x	x	x	x
O=C(O)c1ccc(-n2cc(C(=O)c3ccccc3O)cn2)cc1	3	-8	0	14	65*	-6	19	9	13	14
CC(C)Oc1cc(F)ccc1-c1cc(C(=O)NC2CCCCC2)[nH]n1	x	x	x	7	1	x	x	x	x	x
Cc1c(C)n(CC(O)CSc2ccccc2)c2ccccc12 (configuration not stated)	x	x	x	3	-2	x	x	x	x	x
CCCOc1ccc(-c2c(C(=O)N/N=C/c3ccncc3)nnn2-c2nonc2N)cc1	2	-22	14	18	47*	-22	30	12*	24	20
Cc1cccn2c(CNC3CCCc4ccccc43)c(C(=O)N3CCOCC3)nc12 (configuration not stated)	-4	-22	21	-10	7	-16	x	x	x	x
O=C(NNC(=S)NC(=O)c1ccc(Br)cc1)c1cccc([N+](=O)[O-])c1	15	-2	2	35	135*	1	105*	88*	40	21
COc1cccc(-c2c(C(=O)N/N=C/c3ccsc3)nnn2-c2nonc2N)c1	-12	-28	26	32	129*	-9	145*	106*	72*	29*
O=C(Cc1cccs1)Nc1nnc(Cc2ccccc2)s1	-2	-28	11	11	19	-12	x	x	x	x
COc1ccc(N)cc1CN1CCN(c2ncc(Cc3ccccc3)cn2)CC1	x	x	x	-8	1	x	x	x	x	x
O=C(COC(=O)c1cc([N+](=O)[O-])ccc1Cl)NCCc1ccccc1	x	-18	17	3	14	-6	x	x	x	x
Cc1ccc(S(=O)(=O)N2CCC[C@H]2C(=O)OCc2nc3ccccc3s2)cc1	x	x	x	-4	2	x	x	x	x	x
